Measurements as given in ChEMBL document CHEMBL1134680, “Iridals are a novel class of ligands for phorbol ester receptors with modest selectivity for the RasGRP receptor subfamily” (J Med Chem, 2001).

How the values were obtained:
[1] = molecular target: Protein kinase C alpha type (Homo sapiens, UniProt P17252); experiment: Binding affinity for PKC alpha (C1b domain)
Summary of the method: (§1)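 Competition of [3H]PDBu (3.0 nM) binding to partially purified PKCα or bacterially expressed MBP/RasGRP3 fusion (human RasGRP3, amylose-bead purified). Buffer: 50 mM Tris-Cl pH 7.4, 2 mg/mL γ-globulins, 0.1 mM Ca2+, 0.1 mg/mL phosphatidylserine. Incubation was 5 min at 37 °C for PKCα and 5 min at 18 °C for RasGRP3. Nonspecific binding was set with 30 μM PDBu. Bound and free were separated by PEG precipitation and counted.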

[2] = molecular target: T1, Ras guanyl-releasing protein 3 (Homo sapiens, UniProt Q8IV61); experiment: Binding affinity for RasGPR3, guanine nucleotide exchange factor; summary of the method: as §1
T1 sequence (Q8IV61 whole entry): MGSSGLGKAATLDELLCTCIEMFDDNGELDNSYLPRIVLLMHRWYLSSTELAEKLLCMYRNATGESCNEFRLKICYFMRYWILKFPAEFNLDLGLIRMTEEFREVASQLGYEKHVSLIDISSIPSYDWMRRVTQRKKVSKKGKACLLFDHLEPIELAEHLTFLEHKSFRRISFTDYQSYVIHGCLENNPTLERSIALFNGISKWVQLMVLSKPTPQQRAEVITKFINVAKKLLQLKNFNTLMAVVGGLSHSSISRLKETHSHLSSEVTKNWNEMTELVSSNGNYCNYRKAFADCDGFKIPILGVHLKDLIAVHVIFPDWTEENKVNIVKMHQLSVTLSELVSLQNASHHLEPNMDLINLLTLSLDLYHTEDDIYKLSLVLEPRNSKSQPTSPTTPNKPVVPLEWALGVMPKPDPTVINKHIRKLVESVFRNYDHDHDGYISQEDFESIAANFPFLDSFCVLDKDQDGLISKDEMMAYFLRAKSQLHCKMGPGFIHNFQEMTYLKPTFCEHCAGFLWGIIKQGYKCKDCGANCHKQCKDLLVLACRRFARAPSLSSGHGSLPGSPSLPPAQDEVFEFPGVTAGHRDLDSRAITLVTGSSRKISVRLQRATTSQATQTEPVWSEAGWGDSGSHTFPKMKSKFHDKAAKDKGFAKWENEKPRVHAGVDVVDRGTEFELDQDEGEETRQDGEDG

[3] = tested on: Panel NCI-60 (60 carcinoma cell lines); experiment: Inhibition of cell growth in NCI panel of 60 human carcinoma lines; assay type: functional
[4] = molecular target: T1, Ras guanyl-releasing protein 3; experiment: Binding affinity for RasGRP, guanine nucleotide exchange factor

Ki [1] [µM] | Ki [2] [µM] | Ki [4] [µM] | Compound | Log 1/GI50 [3]
0.0836 | 0.0417 |  | C=C(/C=C/C=C(/CCC=C(C)C)COC(C)=O)[C@@H]1CC[C@]2([C@H](CCCO)/C(=C(/C)C=O)CC[C@]2(C)O)[C@@H]1O | 4.4
 |  |  | C=C(C)[C@@]12OC3(c4ccccc4)O[C@@H]1[C@@H]1[C@@H]4O[C@]4(CO)[C@@H](O)[C@]4(O)C(=O)C(C)=C[C@H]4[C@@]1(O3)[C@H](C)[C@H]2OC(=O)/C=C/C=C/c1ccccc1 | 5.8
 |  |  | CCCCC(=O)O[C@@H]1[C@@H](C)[C@@]2(O)[C@@H](C=C(CO)C[C@]3(O)C(=O)C(C)=C[C@@H]23)[C@@H]2C(C)(C)[C@]12OC(=O)CCC | 4
0.0756 |  | 0.0155 | CC1=CC[C@H](C)C(C)(C)[C@@H]1/C=C/C(C)=C\CC[C@@]1(CO)[C@H](CCCO)/C(=C(/C)C=O)CC[C@]1(C)O | 4.6
 |  |  | C=C(C)[C@]12C[C@@H](C)[C@@]34O[C@](/C=C/C=CCCCCCCCCC)(O[C@@H]1[C@@H]3[C@@H]1O[C@]1(CO)[C@@H](O)[C@]1(O)C(=O)C(C)=C[C@H]14)O2 | 4.7
 |  |  | C=C(C)[C@@]12C[C@@H](COC(=O)c3ccccc3)[C@@]34OC5(O[C@@H]1[C@@H]3[C@@H]1O[C@]1(CO)[C@@H](O)[C@@]1(O)[C@H]4[C@H]([C@H](C)[C@@H]1OC(=O)c1ccccc1)[C@H](C)CCCCCC[C@H]5O)O2 [GNIDIMACRIN] | 4
 |  |  | CC1=C[C@H]2[C@@]3(O)[C@H](C)[C@@H](O)[C@]4(O)[C@H]([C@@H]3C=C(CO)C[C@]2(O)C1=O)C4(C)C [PHORBOL] | 4.3
 |  |  | CC(=O)O[C@@]12C[C@@H](C)[C@@]3(O)[C@@H](C=C(CO)C[C@]4(O)C(=O)C(C)=C[C@@H]34)[C@@H]1C2(C)C [PROSTRATIN] | 3
